Key:
human HAB TSPO = human HAB TSPO (Homo sapiens, UniProt P30536); assay type: binding; settings: pKi – logD for human cerebellum HAB
Measurement of LogD = assay type: physicochemical; settings: n-octanol/sodium phosphate buffer, pH 7.4
Outline: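 Partition of each carbon-11-labelled test compound between n-octanol and sodium phosphate buffer (pH 7.4), run at room temperature. Radioactivity distribution between the phases gives logD.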

Sequence of human HAB TSPO (P30536 whole entry): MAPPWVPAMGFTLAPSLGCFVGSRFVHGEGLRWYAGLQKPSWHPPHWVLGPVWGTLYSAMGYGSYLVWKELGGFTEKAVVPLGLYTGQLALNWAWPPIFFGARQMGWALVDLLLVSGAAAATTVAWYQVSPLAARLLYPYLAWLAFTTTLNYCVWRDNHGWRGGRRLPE

CCC(C)N(C)C(=O)c1cc2ccccc2c(-c2ccccc2Cl)n1 (centres unmarked) [Ligand 1]
LipE (human HAB TSPO): 4.37 | logD (Measurement of LogD): 3.97 ± 0.18
